Test results from ChEMBL document CHEMBL3421591, “Improved Synthesis of Biotinol-5'-AMP: Implications for Antibacterial Discovery” (ACS Med Chem Lett, 2015).
≈ marks a conversion by molar mass, not a printed value. Calls of active or inactive are those of the source. No cut-off for these calls is given here.

Tests used:
Staphylococcus = test: Antimicrobial activity against coagulase-negative Staphylococcus after 16 to 20 hrs by two-fold microdilution broth method; format: functional
[1] = Cytotoxicity against human HepG2 cells after 24 to 48 hrs by WST-1 assay; format: cell-based
Enterococcus faecium = test: Antimicrobial activity against Enterococcus faecium after 16 to 20 hrs by two-fold microdilution broth method; format: functional
[2] = tested on: Mycobacterium tuberculosis; test: Antimicrobial activity against Mycobacterium tuberculosis 37892293 after 16 to 20 hrs by two-fold microdilution broth method; format: functional
Staphylococcus aureus [3] = test: Competitive inhibition of Staphylococcus aureus recombinant BPL using 3H-biotin as substrate by Lineweaver-Burk plot analysis
Procedure, shortened: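 S. aureus BPL biotinylation with ³H-biotin: enzyme velocity measured across varying biotin concentrations at inhibitor 0, 20, 100 and 200 nM. Double-reciprocal Lineweaver–Burk plots of 1/velocity vs 1/biotin were used to define the inhibition mode, with K_M and V_max compared across inhibitor levels. Points are mean ± SEM of three replicates.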

Escherichia coli = test: Antimicrobial activity against Escherichia coli ATCC 25922 after 16 to 20 hrs by two-fold microdilution broth method; format: functional
[4] = tested on: Mycobacterium tuberculosis; test: Antimicrobial activity against Mycobacterium tuberculosis 3688023 after 16 to 20 hrs by two-fold microdilution broth method; format: functional
[5] = Inhibition of Staphylococcus aureus recombinant BPL using 3H-biotin as substrate after 10 mins by liquid scintillation counting analysis; conditions: read-out: Ki(app)
Procedure, shortened: (§1)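 In vitro biotinylation assay measuring radiolabeled biotin incorporation onto an acceptor protein by each recombinant BPL, run at varying inhibitor concentrations. Apparent Ki was fitted with the Morrison tight-binding equation, accounting for the BPL concentration in the assay. It was then extrapolated using each enzyme's apparent K_M for biotin, assuming inhibition competitive with biotin.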

[6] = Inhibition of Acinetobacter calcoaceticus recombinant BPL using 3H-biotin as substrate after 10 mins by liquid scintillation counting analysis; conditions: read-out: Ki(app); procedure, shortened: as §1
Enterococcus faecalis = test: Antimicrobial activity against Enterococcus faecalis after 16 to 20 hrs by two-fold microdilution broth method; format: functional
Staphylococcus aureus [7] = test: Antimicrobial activity against methicillin-sensitive Staphylococcus aureus after 16 to 20 hrs by two-fold microdilution broth method; format: functional
Staphylococcus aureus [8] = test: Antimicrobial activity against methicillin-resistant Staphylococcus aureus after 16 to 20 hrs by two-fold microdilution broth method; format: functional
[9] = Inhibition of Mycobacterium tuberculosis recombinant BPL using 3H-biotin as substrate after 10 mins by liquid scintillation counting analysis; conditions: read-out: Ki(app)
Procedure, shortened: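 Recombinant BPL activity was measured as radiolabelled biotin incorporated onto an acceptor protein, across a range of inhibitor concentrations. Apparent Ki came from the Morrison tight-binding equation, because Ki values lay within 10-fold of the BPL concentration used. Binding was treated as competitive with biotin, so values were extrapolated using the apparent KM for biotin.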

[10] = tested on: Mycobacterium tuberculosis; test: Antimicrobial activity against Mycobacterium tuberculosis H37Rv after 16 to 20 hrs by two-fold microdilution broth method; format: functional
[11] = Inhibition of Klebsiella pneumonia recombinant BPL using 3H-biotin as substrate after 10 mins by liquid scintillation counting analysis; set-up: species or system Klebsiella pneumoniae; conditions: read-out: Ki(app); procedure, shortened: as §1

Row | Structure (SMILES) | MIC (Staphylococcus) | CC50 [1] | MIC (Enterococcus faecium) | MIC [2] | inhibition (Staphylococcus aureus [3]) | MIC (Escherichia coli) | MIC [4] | Ki [5] | Ki [6] | MIC (Enterococcus faecalis) | MIC (Staphylococcus aureus [7]) | MIC (Staphylococcus aureus [8]) | Ki [9] | MIC [10] | Ki [11]
1 | Nc1ncnc2c1ncn2[C@@H]1O[C@H](COP(=O)(O)OCCCCC[C@@H]2SC[C@@H]3NC(=O)N[C@@H]32)[C@@H](O)[C@H]1O | 1 µg/mL (≈ 1.79 µM) | > 200 µg/mL | > 128 µg/mL | 2.5 µg/mL (≈ 4.47 µM) | Active | > 128 µg/mL | 0.5 µg/mL (≈ 0.894 µM) | 18 nM | 461 nM | > 128 µg/mL | 2 µg/mL (≈ 3.57 µM) | 2 µg/mL (≈ 3.57 µM) | 52 nM | 2.5 µg/mL (≈ 4.47 µM) | 482 nM
2 | Nc1ncnc2c1ncn2[C@@H]1O[C@H](CNS(=O)(=O)NC(=O)CCCC[C@@H]2SC[C@@H]3NC(=O)N[C@@H]32)[C@@H](O)[C@H]1O |  |  |  | 0.1 µg/mL (≈ 0.175 µM) |  |  | 0.1 µg/mL (≈ 0.175 µM) |  |  |  |  |  |  | 0.1 µg/mL (≈ 0.175 µM) | 
